According to ChEMBL document CHEMBL4513216, “Probing the Open Global Health Chemical Diversity Library for Multistage-Active Starting Points for Next-Generation Antimalarials” (ACS Infect Dis, 2020):

Assay: Toxicity liver stage against HepG2, at 10uM
Type: cell-based
Set-up: test concentration 10 uM, cell line HepG2-A16-CD81EGFP
Conditions: human, HepG2-A16-CD81EGFP cells; read-out: INHIBITION
Method in brief: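 Uninfected HepG2-A16-CD81EGFP cells, 3 × 10^3 per well, 1536-well, plated on prespotted compound at 10 μM final, parasite-free screening media added to match infected plates; puromycin 10 μM positive, DMSO 0.5% negative; run in parallel with 48 h PbLuc assay at 37 °C, 5% CO2; viability by CellTiter-Glo luminescence, normalized to controls.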

| SMILES | cytotoxicity at 10 µM [%] |
| --- | --- |
| CCN(CC)C(=O)CSc1sc2c(O)cc(=O)[nH]c2c1C(N)=O | 0.488 |
| O=S(=O)(NCC1(O)CCOc2ccccc21)c1ccc(Cl)s1 (stereo unspecified) | 6.87 |
| COc1cc(C(=O)NCCCc2ccccc2)on1 | -2.1 |
| Cc1cc(C)c(S(=O)(=O)Nc2c(C)nc(N(C)C)nc2C)cc1C | 6.63 |
| O=C1[C@@H]2CCN(C3CCC3)C[C@@H]2OCCN1Cc1ccncc1 | -135 |
| O=C(c1cnccn1)N1CCc2onc(CN3CCCC3)c2C1 | 8.7 |
| CS(=O)(=O)N1Cc2nccn2CC(CN2CCCC2)C1 (stereo unspecified) | -111 |
| Cn1cc(CN2CCC3(CCCN(C(=O)c4cnccn4)C3)C2)cn1 (stereo unspecified) | -131 |
| COc1cccc(C(c2c(C)n[nH]c2O)c2c(C)n[nH]c2O)c1OC | 12.4 |
| COc1cccc(CN2CCC3(CC(Nc4ccncn4)C3)C2)c1F (stereo unspecified) | 1.69 |
| Cc1cc(C)nc(Nc2cccc(C3CCCN(CCO)C3)n2)n1 (stereo unspecified) | -12.9 |
| Cn1cccc1C(=O)N1CCCCC1c1[nH]ncc1S(C)(=O)=O (stereo unspecified) | -4.66 |
| Cc1cccc(C(=O)N2CCCCC2c2[nH]ncc2S(C)(=O)=O)c1 (stereo unspecified) | -7.44 |
| COc1nccc(C(F)(F)F)c1C(=O)O | 16 |
| Cc1cc(N(C)C)nc(N2CCCC2c2cc(C)on2)n1 (stereo unspecified) | -2.38 |
| O=C(O)c1ccn(-c2ccccc2NC(=O)c2ccccc2Cl)n1 | -161 |
| CC(C(=O)N1CCN(Cc2ccncc2)CC1)n1cncn1 (stereo unspecified) | -4.73 |
| CCN(CC)c1ncc(CNC2CCc3nc(C)nn3C2)s1 (stereo unspecified) | 2.78 |
| CC(NCc1cccc2c1OCCO2)c1cc2c(cc1Br)OCCO2 (stereo unspecified) | 3.6 |
| O=S1(=O)CCC(n2cc(CNc3ccccc3Br)cn2)C1 (stereo unspecified) | -4.9 |
| COCCOCC(=O)NC(C#N)c1cccc(Cl)c1Cl (stereo unspecified) | 7.84 |
| O=C(Cn1nnc(-c2cc3ccccc3o2)n1)N1CCOCC1 | 7.63 |
| CC(C)(NC(=O)c1ccc(-c2ccc(F)cc2)s1)C(N)=O | -4.05 |

| SMILES | cytotoxicity at 10 µM [%] |
| --- | --- |
| Cc1nc(CN2CCN(C(=O)COCc3ccccc3)CC2)no1 | -14.1 |
| COC[C@@]12CCO[C@@H]1CCN(C(=O)C1CCSCC1)C2 | -104 |
| Cc1cn2c(=O)c(-c3ccnc(N4CCC[C@@H]4CO)n3)cnc2s1 | -9.52 |
| CN1CCC(N(Cc2ccncc2)Cc2nc3c(s2)CCCC3)CC1 | -2.56 |
| COc1ccccc1Oc1ncccc1CNC(=O)CN1CCCC1=O | -4.72 |
| COc1cc(F)c(-n2cnc(CCNC(C)=O)c2)cc1F | -12.1 |
| Cc1ncc(S(C)(=O)=O)c(N2Cc3ccccc3C2)n1 | -18.3 |
| CCn1nc(C)c(CN(CCOC)Cc2ccccn2)c1C | 9.77 |
| CCc1c(C)sc2ncnc(N3CCN(C4CCOCC4)CC3)c12 | 8.48 |
| CSc1ccccc1CC1CCCS(=O)(=O)C1 (stereo unspecified) | 2.26 |
| CCN1CCC(Cn2ccc3ccc(C(=O)OC)cc3c2=O)C1 (stereo unspecified) | -9.09 |
| Cc1ccc(F)c(OC2(C(=O)O)CCN(C(=O)c3ccccc3)CC2)c1 | 4.2 |
| CCCc1c(C2CCOC(C)(C)C2)nc(N)c(C#N)c1-c1cnn(C)c1 (stereo unspecified) | -3.22 |
| Cc1nc(C)c(C(=O)NCCn2nc3ccccn3c2=O)s1 | -2.51 |
| Cc1noc(C)c1S(=O)(=O)NC(=O)COc1ccc(C(C)C)cc1 | 2.1 |
| Cc1cnn(CC2CCCCN2Cc2cc(C)no2)c1 (stereo unspecified) | -9.21 |
| COc1cccc(CCC(=O)N2CCN(CC(C)(C)O)CC2)c1 | -8.39 |
| CCc1nc(CC(=O)N2CCN(c3cnccn3)CC2)cs1 | 1.97 |
| CCn1c(C)nnc1CN(C)C1CCN(CCCOC)C1 (stereo unspecified) | 4.19 |
| Cc1oc(-c2ccco2)nc1CC(=O)N1CCC(C(O)C(F)(F)F)CC1 (stereo unspecified) | -5.25 |
| O=C1CC2(CCCNC2)C(=O)N1Cc1ccc(F)cc1 (stereo unspecified) | 1.65 |
| CS(=O)(=O)N[C@H]1CCO[C@]2(CCN(C(=O)c3ccccn3)C2)C1 | -73.3 |
| Cn1ccnc1CN1CCC2(CC(=O)N(c3ccc4c(c3)OCO4)C2)C1 (stereo unspecified) | -79.8 |
